For orientation: inhibition means the drop in the measured response relative to a control, in per cent. The IC50 is the concentration needed to halve the response being measured.

Here are results for 14 compounds from ChEMBL document CHEMBL1152936, “Human sialidase inhibitors: design, synthesis, and biological evaluation of 4-acetamido-5-acylamido-2-fluoro benzoic acids” (Bioorg Med Chem, 2009).

Each structure is given as a SMILES string. Active and inactive are the calls of the source. No cut-off for these calls is given here.

Experiment [1] deals with T1, Sialidase-4 (Homo sapiens) (UniProt Q8WWR8).
T1 sequence (whole entry): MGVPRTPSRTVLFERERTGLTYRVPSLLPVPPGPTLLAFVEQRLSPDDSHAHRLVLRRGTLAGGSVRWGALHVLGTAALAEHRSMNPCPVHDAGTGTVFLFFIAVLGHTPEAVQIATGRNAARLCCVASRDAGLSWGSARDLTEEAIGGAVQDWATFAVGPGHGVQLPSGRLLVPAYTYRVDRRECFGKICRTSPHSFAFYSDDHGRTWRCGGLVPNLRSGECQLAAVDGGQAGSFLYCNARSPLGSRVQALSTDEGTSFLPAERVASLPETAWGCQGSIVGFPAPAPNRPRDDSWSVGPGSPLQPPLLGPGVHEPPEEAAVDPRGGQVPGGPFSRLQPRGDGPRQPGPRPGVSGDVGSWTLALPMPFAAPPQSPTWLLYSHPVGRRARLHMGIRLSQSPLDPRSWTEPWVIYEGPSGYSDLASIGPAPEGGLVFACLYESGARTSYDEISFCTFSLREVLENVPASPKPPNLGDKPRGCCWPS
Briefly: Inhibition of human NEU4 transiently transfected in HEK293 cells at 1 mM by fluorimetric analysis. In kind it is cell-based. The gist of the method:
(§1)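 Enzyme source was the crude supernatant of homogenates from HEK-293 cells transiently transfected with a full-length human sialidase cDNA plasmid. The reaction contained 10–20 nmol substrate (4MU-Neu5Ac) as bound sialic acid, 0.2 mg BSA, sodium acetate pH 4.6 and 0.2 mg Triton X-100. It was incubated at 37 °C for 10–30 min, and released sialic acid was quantified. Inhibitors were tested at 1 mM and reported as percent inhibition.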

Experiment [2] addresses Sialidase-1 (Homo sapiens) (UniProt Q99519). Put plainly: Inhibition of human NEU1 transiently transfected in HEK293 cells at 1 mM by fluorimetric analysis. In kind it is cell-based. The procedure, abridged:
as §1

Experiment [3] deals with T2, Sialidase-3 (Homo sapiens) (UniProt Q9UQ49).
T2 sequence (whole entry): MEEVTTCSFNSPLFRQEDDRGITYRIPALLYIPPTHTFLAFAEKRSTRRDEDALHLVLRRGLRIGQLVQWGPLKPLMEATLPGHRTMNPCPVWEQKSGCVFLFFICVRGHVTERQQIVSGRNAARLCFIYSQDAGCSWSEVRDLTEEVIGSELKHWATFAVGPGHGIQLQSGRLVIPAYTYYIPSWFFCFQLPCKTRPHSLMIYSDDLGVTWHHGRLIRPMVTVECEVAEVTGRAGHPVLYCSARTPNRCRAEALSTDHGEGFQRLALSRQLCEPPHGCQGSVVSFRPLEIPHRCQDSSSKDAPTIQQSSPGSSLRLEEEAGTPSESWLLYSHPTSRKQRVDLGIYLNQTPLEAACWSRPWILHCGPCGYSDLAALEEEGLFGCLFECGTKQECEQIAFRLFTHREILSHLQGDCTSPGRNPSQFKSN
Briefly: Inhibition of human NEU3 transiently transfected in HEK293 cells at 1 mM by fluorimetric analysis. Type of experiment: cell-based. The procedure, abridged: as §1

Experiment [4] deals with T3, Sialidase-3 (Homo sapiens, UniProt Q9UQ49).
T3 sequence (Q9UQ49 whole entry): T2 sequence (whole entry)
Put plainly: Inhibition of human NEU3 transiently transfected in HEK293 cells by fluorimetric analysis. In kind it is cell-based. The procedure, abridged:
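The sialidase was the crude supernatant of homogenized HEK-293 cells transiently transfected with full-length human NEU3 cDNA. The mixture held 10–20 nmol 4MU-Neu5Ac as bound sialic acid, 0.2 mg BSA, sodium acetate pH 4.6 and 0.2 mg Triton X-100, run at 37 °C for 10–30 min. Released sialic acid was measured, and IC50 came from nonlinear regression of concentration–inhibition curves.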

The target in experiment [5] is T3, Sialidase-3. Put plainly: Inhibition of human NEU3 transiently transfected in HEK293T cells by fluorimetric high-performance liquid chromatography. In kind it is cell-based, HEK-293T. The gist of the method: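 Crude supernatant of homogenates from HEK-293 cells transiently transfected with full-length human sialidase cDNA. Reaction: 10–20 nmol substrate as bound sialic acid, 0.2 mg BSA, sodium acetate pH 4.6, 0.2 mg Triton X-100.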

In another experiment the target is T4, Sialidase-4 (Homo sapiens, UniProt Q8WWR8).
T4 sequence (Q8WWR8 whole entry): T1 sequence (whole entry)
Put plainly: Inhibition of human NEU4 transiently transfected in HEK293 cells by fluorimetric analysis.

For the compound `CC(=O)Nc1cc(F)c(C(=O)O)cc1NC(=O)C1CC1`, the inhibition entry in experiment [1], in experiment [2] and in experiment [3] was “inactive” each time.
Turning to `CCC(C)C(=O)Nc1cc(C(=O)O)c(F)cc1NC(C)=O` (stereo unspecified), the inhibition result in experiment [1], in experiment [2] and in experiment [3] was “inactive” throughout.
In experiment [1], `CC(=O)Nc1cc(F)c(C(=O)O)cc1NC(=O)C(C)(C)C` returned an inhibition of less than 5%. Moreover, the inhibition result in experiment [2] and in experiment [3] was “inactive” throughout.
As to `CC(=O)Nc1cc(F)c(C(=O)O)cc1NC(=O)c1ccc2ccccc2c1`, the inhibition came to 10% in experiment [1] and 8% in experiment [3]. Moreover, the inhibition entry in experiment [2] was “inactive”.
With `CC(=O)Nc1cc(F)c(C(=O)O)cc1NC(C)=O`, the inhibition in experiment [1] stood at 8%; in experiment [3] it was 23%. This compound had an IC50 at Sialidase-3 [4] greater than 2000 µM. Further, the inhibition entry in experiment [2] is “inactive”.
Compound `CC(=O)Nc1cc(F)c(C(=O)O)cc1NC(=O)C(C)C` showed an inhibition in experiment [1] of 11%. For the same compound, the inhibition result in experiment [2] and in experiment [3] was “inactive” throughout.
In experiment [1], `CC(=O)Nc1cc(F)c(C(=O)O)cc1NC(=O)C1CCCCC1` had an inhibition of 6%. Further, the inhibition entry in experiment [2] and in experiment [3] was “inactive” each time.
Consider `CC(=O)Nc1cc(F)c(C(=O)O)cc1NC(=O)c1ccccc1`, for which the inhibition result in experiment [1], in experiment [2] and in experiment [3] was “inactive” throughout.
Turning to `CCCCC(=O)Nc1cc(C(=O)O)c(F)cc1NC(C)=O`, the inhibition in experiment [1] is less than 5%; in experiment [3], 13%. Further, the inhibition result in experiment [2] is “inactive”.
For `CC(=O)N[C@H]1[C@H]([C@H](O)[C@H](O)CO)OC(C(=O)O)=C[C@@H]1O` [NEU5AC2EN], at Sialidase-3 [5], 60 µM corresponded to half-maximal inhibition (IC50). This lies in the double-digit micromolar range.
Turning to `CC(=O)Nc1cc(F)c(C(=O)O)cc1NC(=O)C1CCCC1`, the inhibition entry in experiment [1], in experiment [2] and in experiment [3] was “inactive” throughout.
As for `CC(=O)Nc1cc(F)c(C(=O)O)cc1NC(=O)c1ccc(-c2ccccc2)cc1`, the IC50 against Sialidase-4 and against Sialidase-3 [4] was no less than 5000 µM each time. For the same compound, in experiment [2], the inhibition entry was “inactive”.
In experiment [1], `CCCC(=O)Nc1cc(C(=O)O)c(F)cc1NC(C)=O` came in with an inhibition of less than 5%. In addition, the inhibition result in experiment [2] and in experiment [3] was “inactive” in each case.
`CCC(CC)C(=O)Nc1cc(C(=O)O)c(F)cc1NC(C)=O` yielded an inhibition in experiment [1] of less than 5%. Further, the inhibition entry in experiment [2] and in experiment [3] was “inactive” throughout.
